The source of these data is publication PMC4846470 (Psychopharmacology, 2016).

Data set [1] relates to Male ND4 Swiss–Webster mice. Description: Locomotor activity. It is filed as in vivo. The settings on record: for Time of peak (maximal) locomotor depression after injection: active doses.
Data set [2] has as its target human recombinant CB1 receptors (Homo sapiens, UniProt P21554). Description: Radioligand binding to human recombinant CB1 receptors in CHO cell membranes.
In data set [3] the target is human CB1 cannabinoid receptors (Homo sapiens, UniProt P21554). Description: Gi agonist effect: cAMP functional assay in CHO cells expressing CB1. The conditions noted are these: for Emax: CHO, read-out: Maximum Effect (%). It is filed as cell-based.
A further data set has as its system Male Sprague-Dawley rats. Description: Drug discrimination in rats trained to discriminate Δ^9-THC. The settings on record: for Effect on rate of responding: cannabinoids at doses which substituted; for Substitution for the discriminative stimulus effects of Δ^9-THC: full substitution defined as ≥80% drug-appropriate responding. It is filed as in vivo. A digest of the protocol: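 Vehicle: ethanol/Cremophor EL/0.9% saline 1:1:18. In tests both levers paid and data ran to first reinforcer or 20 min. Six rats per compound got all doses. Pretreatment was at locomotor peak-depression time. Rate was responses/time to first reinforcer.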

Structures are written as SMILES. Entries after “also recorded” stand apart in the source; their conditions may differ.

Sequence of human recombinant CB1 receptors (P21554 whole entry): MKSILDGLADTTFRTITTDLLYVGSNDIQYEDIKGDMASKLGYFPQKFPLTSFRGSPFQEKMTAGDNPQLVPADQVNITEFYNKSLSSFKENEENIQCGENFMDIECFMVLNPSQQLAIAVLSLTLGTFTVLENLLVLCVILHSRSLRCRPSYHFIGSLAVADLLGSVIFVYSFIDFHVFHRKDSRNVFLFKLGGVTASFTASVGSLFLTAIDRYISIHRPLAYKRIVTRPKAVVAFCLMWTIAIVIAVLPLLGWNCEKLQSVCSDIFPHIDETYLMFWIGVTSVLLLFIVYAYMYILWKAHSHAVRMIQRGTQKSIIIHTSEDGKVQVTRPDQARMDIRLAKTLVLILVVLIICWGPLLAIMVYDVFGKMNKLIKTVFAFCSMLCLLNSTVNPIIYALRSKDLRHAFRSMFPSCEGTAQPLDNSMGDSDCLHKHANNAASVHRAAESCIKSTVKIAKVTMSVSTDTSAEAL
Sequence of human CB1 cannabinoid receptors (P21554 whole entry): as above

The Ki is the equilibrium dissociation constant of an inhibitor or competing ligand from its target. A word on the EC50: it is the concentration giving half of the maximal effect. Lower therefore signals higher potency in that assay. With `CCCCCn1nc(C(=O)NC(C(N)=O)C(C)(C)C)c2ccccc21` (stereo not drawn) [ADB-PINACA, N-[1-(aminocarbonyl)-2,2-dimethylpropyl]-1-pentyl-1H-indazole-3-carboxamide], the “Time of peak (maximal) locomotor depression after injection” value (from here on “Time of peak”) in data set [1] (mice, i.p.) came to 20 min. In addition, in data set [2], the Ki was determined as 0.59 nM. In data set [3], a half-maximal response (EC50) required 0.024 nM and the Emax came out at 99.6%.
In the case of `CCCCCn1cc(C(=O)NC(C(N)=O)C(C)(C)C)c2ccccc21` (stereo not drawn) [ADBICA, N-(1-amino-3,3-dimethyl-1-oxobutan-2-yl)-1-pentyl-1H-indole-3-carboxamide], the “Time of peak” value in data set [1] (mice, i.p.) was no more than 20 min. Moreover, the Ki in data set [2] turned out to be 1.3 nM. In addition, in data set [3], it took 0.38 nM to reach a half-maximal effect (EC50) and the Emax came out at 97.4%.
As to `CCCCCn1cc(C(=O)c2ccc(C)c3ccccc23)c2ccccc21` [JWH-122, (4-methyl-1-naphthalenyl)(1-pentyl-1H-indol-3-yl)-methanone], in data set [2], the inhibitory constant (Ki) came out at 3.35 nM. Moreover, in data set [3], the EC50 was 2.8 nM and the Emax turned out to be 102%.
Turning to `CCCCCn1cc(C(=O)c2ccc(CC)c3ccccc23)c2ccccc21` [JWH-210, (4-ethyl-1-naphthalenyl)(1-pentyl-1H-indol-3-yl)-methanone], in data set [1] (8 h following 10 mg/kg i.p.), the “Mice with tremors upon handling” value is 6 of 8. In addition, the Ki in data set [2] came to 1.01 nM. In addition, in data set [3], a half-maximal effect (EC50) was put at 111 nM and the Emax is 98.2%. Further, the “Effect on rate of responding” value in the data set with Male Sprague-Dawley rats (THC-trained rats) is on record as “modest depression of rate of responding”.
Regarding `CNC(C)Cc1ccc2c(c1)OCO2` (stereo not drawn) [MDMA, 3,4-Methylenedioxy-methamphetamine], the “Maximum THC-appropriate responding” value in the data set on Male Sprague-Dawley rats (THC-trained rats, following 1.5 mg/kg, negative control) is on record as 11%. Further, in the data set on Male Sprague-Dawley rats (THC-trained rats), the “Effect on rate of responding” value was “dose-dependently depressed rate of responding” and the “Substitution for the discriminative stimulus effects of Δ^9-THC” value is “did not substitute; also recorded: failed to substitute”. In the data set with Male Sprague-Dawley rats (following 3 mg/kg, n=9), the “Rats that failed to complete the first fixed ratio” value is recorded as 6 of 9.
In the case of `CCCCCn1cc(C(=O)c2ccc(OC)cc2)c2ccccc21` [RCS-4, (4-methoxyphenyl)(1-pentyl-1H-indol-3-yl)methanone], the Ki in data set [2] was found to be 22.5 nM. Also, in data set [3], a half-maximal effect (EC50) was put at 20 nM and the Emax was determined as 101%. Also, in the data set on Male Sprague-Dawley rats (THC-trained rats), the “Effect on rate of responding” value is recorded as “modest depression of rate of responding” and the “Substitution for the discriminative stimulus effects of Δ^9-THC” value is recorded as “full substitution”.
Turning to `O=C(c1cccc2ccccc12)c1nn(CCCCCF)c2ccccc12` [THJ-2201, (1-(5-fluoropentyl)-1H-indazol-3-yl)(naphthalen-1-yl)methanone], in data set [3], the concentration giving a half-maximal response (EC50) is 0.64 nM and the Emax is 96.6%.
Regarding `CCCCCc1cc(O)c2c(c1)OC(C)(C)[C@@H]1CCC(C)=C[C@@H]21` [Δ^9-THC, Δ^9-Tetrahydrocannabinol, reference compound], in data set [1] (mice, i.p.), the “Time of peak” value lay in the range of 30 to 60 min. The “ED50 Locomotor Activity (locomotor depressant effects)” value in data set [1] (mice, i.p., dose producing 1/2 maximal depression, mean with 95% confidence interval) is recorded as 12.99 (2.51 to 67.21) mg/kg. The “ED50 Drug Discrimination (discriminative stimulus effects)” value in the data set with Male Sprague-Dawley rats (THC-trained rats, i.p., mean with 95% confidence interval) is 1.15 (0.21 to 6.27) mg/kg.
